Measured values reported in article PMC3461162 (British Journal of Cancer, 2012).

What was measured:
tumour glucose uptake = assay: Metabolic response by FDG-PET; type: in vivo, human; details: day 35
Summary of the method: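 FDG-PET was done at screening in solid-tumour patients with RECIST-measurable lesions and in all lymphoma patients. Percentage change in SUVmax from baseline was calculated. Metabolic response was defined as an SUVmax decrease >25% per EORTC criteria.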

[1] = Plasma pharmacokinetics, non-compartmental analysis; type: in vivo, human; details: for AUC(0-t) / AUC / Cmax / Vd/F / half-life / Tmax: human, plasma, oral; for AUC(0-t): AUC0–12, Gmean (range); for Vd/F: Vss/F, Amean (range)
[2] = following BID dosing, 10 mg BID solution
[3] = following BID dosing, 20 mg BID solution
[4] = following BID dosing, 40 mg BID solution
[5] = following BID dosing, 40 mg BID tablet
[6] = following BID dosing, 60 mg BID tablet
[7] = following BID dosing, 90 mg BID tablet
[8] = following BID dosing, 120 mg BID tablet
[9] = 10 mg, single dose, 10 mg solution (n=5)
[10] = 20 mg, single dose, 20 mg solution (n=3)
[11] = 40 mg, single dose, 40 mg solution (n=6)
[12] = 40 mg, single dose, 40 mg tablet (n=7)
[13] = 60 mg, single dose, 60 mg tablet (n=7)
[14] = 90 mg, single dose, 90 mg tablet (n=11)
[15] = 120 mg, single dose, 120 mg tablet (n=10)

COc1ccc(-c2ccc3c(N4CCOC[C@@H]4C)nc(N4CCOC[C@@H]4C)nc3n2)cc1CO [AZD8055]
Patients with partial metabolic response by FDG-PET (decrease in SUVmax>25%) (tumour glucose uptake; 40 mg tablet BID): 2/5
Patients with partial metabolic response by FDG-PET (decrease in SUVmax>25%) (tumour glucose uptake; 60 mg BID): 2/5
Patients with partial metabolic response by FDG-PET (decrease in SUVmax>25%) (tumour glucose uptake; 90 mg BID): 1/7
Patients with partial metabolic response by FDG-PET (decrease in SUVmax>25%) (tumour glucose uptake; 120 mg BID): 3/9
Dose proportionality of exposure ([1]; BID dosing, solution formulation (10–40 mg)): proportional increase in exposure
Dose proportionality of exposure ([1]; BID dosing, tablet formulation (40–120 mg)): greater than proportional increase with increasing dose
CLss/F, Amean (n) (range) [1, 2]: 439 (4) (352–521) l h^−1
Cmin ss, Gmean (n) (range) [1, 2]: 0.114 (3) (0.057–0.189) ng ml^−1
T c (temporal change, linearity factor), Gmean (n) (range) [1, 2]: 1.03 (4) (0.839–1.48)
CLss/F, range only (Amean NC, n=2) [1, 3]: NC (2) (268–426) l h^−1
Cmin ss, range only (Gmean NC, n=1) [1, 3]: NC (1) (0.228–0.228) ng ml^−1
T c (temporal change, linearity factor), range only (Gmean NC, n=2) [1, 3]: NC (2) (1.61–2.07)
CLss/F, Amean (n) (range) [1, 4]: 369 (6) (278–492) l h^−1
Cmin ss, Gmean (n) (range) [1, 4]: 0.370 (5) (0.162–0.821) ng ml^−1
T c (temporal change, linearity factor), Gmean (n) (range) [1, 4]: 1.10 (6) (0.539–1.65)
CLss/F, Amean (n) (range) [1, 5]: 465 (5) (148–906) l h^−1
Cmin ss, Gmean (n) (range) [1, 5]: 0.959 (5) (0.294–2.71) ng ml^−1
T c (temporal change, linearity factor), Gmean (n) (range) [1, 5]: 0.806 (5) (0.444–1.13)
CLss/F, Amean (n) (range) [1, 6]: 483 (6) (92.9–1250) l h^−1
T c (temporal change, linearity factor), Gmean (n) (range) [1, 6]: 1.30 (6) (0.525–2.50)
CLss/F, Amean (n) (range) [1, 7]: 856 (4) (457–1630) l h^−1
Cmin ss, Gmean (n) (range) [1, 7]: 0.543 (5) (0.177–3.18) ng ml^−1
T c (temporal change, linearity factor), Gmean (n) (range) [1, 7]: 1.18 (4) (0.831–1.69)
CLss/F, Amean (n) (range) [1, 8]: 283 (7) (68.2–494) l h^−1
Cmin ss, Gmean (n) (range) [1, 8]: 3.54 (5) (1.40–41.1) ng ml^−1
T c (temporal change, linearity factor), Gmean (n) (range) [1, 8]: 1.81 (7) (1.09–3.50)
AUC(0-t) [1, 9]: 24.1 ng·h/mL
AUC ([1]; 10 mg, AUC, Gmean (range), single dose, 10 mg solution (n=5)): 24.5 ng·h/mL
AUC ([1]; 10 mg, AUCss, Gmean (n) (range), following BID dosing, 10 mg BID solution): 23 ng·h/mL
Cmax ([1]; 10 mg, Cmax ss, Gmean (n) (range), following BID dosing, 10 mg BID solution): 17.3 ng/mL
Cmax ([1]; 10 mg, Cmax, Gmean (range), single dose, 10 mg solution (n=5)): 16.8 ng/mL
Vd/F [1, 9]: 884 L
half-life ([1]; 10 mg, t1/2, Amean (range), single dose, 10 mg solution (n=5)): 2.43 h
half-life ([1]; 10 mg, t1/2 ss, Amean (n) (range), following BID dosing, 10 mg BID solution): 2.82 h
Tmax ([1]; 10 mg, tmax ss, Median (n) (range), following BID dosing, 10 mg BID solution): 0.5 h
Tmax ([1]; 10 mg, tmax, Median (range), single dose, 10 mg solution (n=5)): 0.5 h
AUC(0-t) [1, 10]: 43.3 ng·h/mL
AUC ([1]; 20 mg, AUC, Gmean (range), single dose, 20 mg solution (n=3)): 43.7 ng·h/mL
Cmax ([1]; 20 mg, Cmax, Gmean (range), single dose, 20 mg solution (n=3)): 27 ng/mL
Vd/F [1, 10]: 1050 L
half-life ([1]; 20 mg, t1/2, Amean (range), single dose, 20 mg solution (n=3)): 1.86 h
Tmax ([1]; 20 mg, tmax, Median (range), single dose, 20 mg solution (n=3)): 0.5 h
AUC(0-t) [1, 11]: 99.4 ng·h/mL
AUC(0-t) [1, 12]: 124 ng·h/mL
AUC ([1]; 40 mg, AUC, Gmean (range), single dose, 40 mg solution (n=6)): 101 ng·h/mL
AUC ([1]; 40 mg, AUC, Gmean (range), single dose, 40 mg tablet (n=7)): 127 ng·h/mL
AUC ([1]; 40 mg, AUCss, Gmean (n) (range), following BID dosing, 40 mg BID solution): 111 ng·h/mL
AUC ([1]; 40 mg, AUCss, Gmean (n) (range), following BID dosing, 40 mg BID tablet): 101 ng·h/mL
Cmax ([1]; 40 mg, Cmax ss, Gmean (n) (range), following BID dosing, 40 mg BID solution): 61.9 ng/mL
Cmax ([1]; 40 mg, Cmax ss, Gmean (n) (range), following BID dosing, 40 mg BID tablet): 46.1 ng/mL
Cmax ([1]; 40 mg, Cmax, Gmean (range), single dose, 40 mg solution (n=6)): 70.9 ng/mL
Cmax ([1]; 40 mg, Cmax, Gmean (range), single dose, 40 mg tablet (n=7)): 72.3 ng/mL
Vd/F [1, 11]: 840 L
Vd/F [1, 12]: 762 L
half-life ([1]; 40 mg, t1/2, Amean (range), single dose, 40 mg solution (n=6)): 2.65 h
half-life ([1]; 40 mg, t1/2, Amean (range), single dose, 40 mg tablet (n=7)): 2.28 h
half-life ([1]; 40 mg, t1/2 ss, Amean (n) (range), following BID dosing, 40 mg BID solution): 2.13 h
half-life ([1]; 40 mg, t1/2 ss, Amean (n) (range), following BID dosing, 40 mg BID tablet): 3.04 h
Tmax ([1]; 40 mg, tmax ss, Median (n) (range), following BID dosing, 40 mg BID solution): 0.25 h
Tmax ([1]; 40 mg, tmax ss, Median (n) (range), following BID dosing, 40 mg BID tablet): 1 h
Tmax ([1]; 40 mg, tmax, Median (range), single dose, 40 mg solution (n=6)): 0.37 h
Tmax ([1]; 40 mg, tmax, Median (range), single dose, 40 mg tablet (n=7)): 1 h
AUC(0-t) [1, 13]: 131 ng·h/mL
AUC ([1]; 60 mg, AUC, Gmean (range), single dose, 60 mg tablet (n=7)): 136 ng·h/mL
AUC ([1]; 60 mg, AUCss, Gmean (n) (range), following BID dosing, 60 mg BID tablet): 178 ng·h/mL
Cmax ([1]; 60 mg, Cmax ss, Gmean (n) (range), following BID dosing, 60 mg BID tablet): 82.8 ng/mL
Cmax ([1]; 60 mg, Cmax, Gmean (range), single dose, 60 mg tablet (n=7)): 57.1 ng/mL
Vd/F [1, 13]: 1770 L
half-life ([1]; 60 mg, t1/2, Amean (range), single dose, 60 mg tablet (n=7)): 2.37 h
half-life ([1]; 60 mg, t1/2 ss, Amean (n) (range), following BID dosing, 60 mg BID tablet): 2.81 h
Tmax ([1]; 60 mg, tmax ss, Median (n) (range), following BID dosing, 60 mg BID tablet): 1 h
Tmax ([1]; 60 mg, tmax, Median (range), single dose, 60 mg tablet (n=7)): 0.5 h
Cmax ([1]; 90 mg): 70.1 ng/mL
half-life ([1]; 90 mg): 2.36 h
AUC(0-t) [1, 14]: 130 ng·h/mL
AUC ([1]; 90 mg, AUC, Gmean (range), single dose, 90 mg tablet (n=11)): 134 ng·h/mL
AUC ([1]; 90 mg, AUCss, Gmean (n) (range), following BID dosing, 90 mg BID tablet): 122 ng·h/mL
Cmax ([1]; 90 mg, Cmax ss, Gmean (n) (range), following BID dosing, 90 mg BID tablet): 70 ng/mL
Vd/F [1, 14]: 2450 L
half-life ([1]; 90 mg, t1/2 ss, Amean (n) (range), following BID dosing, 90 mg BID tablet): 2.63 h
Tmax ([1]; 90 mg, tmax ss, Median (n) (range), following BID dosing, 90 mg BID tablet): 0.5 h
Tmax ([1]; 90 mg, tmax, Median (range), single dose, 90 mg tablet (n=11), MTD): 0.5 h
AUC(0-t) [1, 15]: 280 ng·h/mL
AUC ([1]; 120 mg, AUC, Gmean (range), single dose, 120 mg tablet (n=10)): 294 ng·h/mL
AUC ([1]; 120 mg, AUCss, Gmean (n) (range), following BID dosing, 120 mg BID tablet): 501 ng·h/mL
Cmax ([1]; 120 mg, Cmax ss, Gmean (n) (range), following BID dosing, 120 mg BID tablet): 355 ng/mL
Cmax ([1]; 120 mg, Cmax, Gmean (range), single dose, 120 mg tablet (n=10)): 177 ng/mL
Vd/F [1, 15]: 1370 L
half-life ([1]; 120 mg, t1/2, Amean (range), single dose, 120 mg tablet (n=10)): 3.14 h
half-life ([1]; 120 mg, t1/2 ss, Amean (n) (range), following BID dosing, 120 mg BID tablet): 2.45 h
Tmax ([1]; 120 mg, tmax ss, Median (n) (range), following BID dosing, 120 mg BID tablet): 0.5 h
Tmax ([1]; 120 mg, tmax, Median (range), single dose, 120 mg tablet (n=10)): 0.5 h
half-life ([1]; mean t1/2, single and multiple doses across all cohorts): 1.7 to 3.1 h
Tmax ([1]; median tmax, single and multiple doses across all cohorts): ~0.5 h
Oral bioavailability ([1]; oral dosing in patients): orally bioavailable
tmax, Median (range) ([1]; single dose, 90 mg tablet (n=11), MTD): 1.00 (0.25–4) h
Dose proportionality of exposure ([1]; single dosing, all cohorts): proportional increases in exposure with increasing dose
